This note sets out measurements from ChEMBL document CHEMBL4665880, “Dihydrobenzoxazinone derivatives as aldose reductase inhibitors with antioxidant activity” (Bioorg Med Chem, 2020).

For one assay, the species on record is Rattus norvegicus. Description: Selectivity index, ratio of IC50 for rat kidney ALR1 to IC50 for rat lens ALR2.
The nature of assay [1]: Antioxidant activity assessed as DPPH radical scavenging activity at 10 uM relative to control. It is filed as functional. The essentials:
(§1)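 DPPH (0.025 mg/mL stock in methanol, 1 mL) mixed with 1.9 mL methanol and 100 µL methanolic compound or Trolox, giving final 100, 10, 5 and 1 µM. Absorbance at 517 nm read after reaching steady state; scavenging % = (1 − (A sample − A blank)/A control)×100, blank being compound in methanol, control DPPH in methanol. Triplicate.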
A general note: The DPPH test is a chemical assay of radical scavenging.

Assay [2] in a line: Antioxidant activity assessed as DPPH radical scavenging activity at 100 uM relative to control. It is filed as functional. The gist of the method: as §1
The subject of the next assay is Brain. Description: Antioxidant activity in rat brain homogenate assessed as inhibition of FeCl3/ascorbic acid-induced lipid peroxidation by measuring MDA level at 100 uM after 30 mins by thiobarbituric acid based spectrophotometric method relative to control. It is filed as functional, tissue-based. The essentials: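 Fresh rat brain homogenized 25% in ice-cold saline, spun 3000 rpm 10 min; supernatant incubated with compound (100 µM), […] at 37 °C for 30 min. MDA measured by TBA kit: boiled 95 °C 40 min, iced, centrifuged, read at 532 nm. Methanol used as control vehicle. Triplicate.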

In assay [3] the target is Aldo-keto reductase family 1 member A1 (Rattus norvegicus, UniProt P51635). Description: Inhibition of rat kidney ALR1 using […] as substrate preincubated for 4 mins at 37 degC followed by substrate addition and measured after 4 mins in presence of NADPH. The class given is tissue-based. The gist of the method:
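Rat kidney enzyme extract with 0.12 mM NADPH, 0.1 M sodium phosphate pH 7.2 and inhibitor in DMSO, preincubated 4 min at 37 °C; reaction started with sodium D-[…] (20 mM stock) and monitored 4 min. Corrected for nonenzymatic NADPH oxidation. Tested 100 µM to 10 nM, three replicates per concentration; IC50 from linear log(dose)–response fit (r² > 0.95).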

Assay [4] can be described thus: Antioxidant activity assessed as DPPH radical scavenging activity at 1 uM relative to control. The class given is functional. The gist of the method: as §1
Assay [5] in a line: Antioxidant activity assessed as superoxide anion radical scavenging activity incubated for 40 mins by spectrophotometric method. The class given is functional. The essentials: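 Incubation at 37 °C for 40 min, then 2 mL chromogenic reagent added; after 10 min standing, absorbance read at 550 nm. Activity (U/µmol) = (A control − A sample)/(A control − A blank) ×150 ÷ sample concentration (µM); control ascorbic acid 150 mg/L, blank distilled water. Triplicate.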

Assay [6] in a line: Antioxidant activity assessed as DPPH radical scavenging activity at 5 uM relative to control. The class given is functional. The gist of the method: as §1
Assay [7] deals with Aldo-keto reductase family 1 member B1 (Rattus norvegicus, UniProt P07943). Description: Inhibition of rat lens ALR2 using D,L-glyceraldehyde as substrate preincubated for 5 mins at 30 degC followed by substrate addition and measured after 4 mins in presence of NADPH. It is filed as tissue-based.

Sequence of Aldo-keto reductase family 1 member A1 (P51635 whole entry, looked up): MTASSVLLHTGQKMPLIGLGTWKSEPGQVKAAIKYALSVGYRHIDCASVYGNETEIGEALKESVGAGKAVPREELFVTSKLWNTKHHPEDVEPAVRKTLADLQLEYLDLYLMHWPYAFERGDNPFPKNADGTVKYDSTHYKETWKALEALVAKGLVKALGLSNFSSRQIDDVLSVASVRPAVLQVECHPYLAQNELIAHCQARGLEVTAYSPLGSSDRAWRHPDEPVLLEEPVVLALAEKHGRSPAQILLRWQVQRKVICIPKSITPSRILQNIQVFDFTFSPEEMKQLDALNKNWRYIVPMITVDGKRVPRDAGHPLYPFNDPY

One may read the inhibition as the percentage by which the read-out fell short of the control. Broadly, the IC50 is the concentration that inhibits the measured activity by half. For the compound `COc1cc(/C=C/c2cccc3c2OC(=O)CN3CC(=O)O)ccc1O`, the Ratio IC50 in the assay filed under Rattus norvegicus turned out to be 24. Besides, the inhibition was found to be 85% in assay [1]; 93.1% in assay [2]; 80.7% in the assay on Brain; 18.2% in assay [4]; 57.8% in [6]. Moreover, the values for the IC50 in assay [3] and in assay [7] were 4500 nM and 188 nM, respectively. For the same compound, the Activity in assay [5] turned out to be 1.02 U/µM.
As to `O=C(O)CN1CC(=O)Oc2c(/C=C/c3ccccc3)cccc21`, in the assay filed under Rattus norvegicus, the Ratio IC50 is 9.11. The inhibition in assay [1] stood at 84.2%; in assay [2] it was 86.5%; in the assay with Brain, 75.8%; in assay [4], 12%; in assay [6], 43.6%. In addition, the half-maximal inhibitory concentration (IC50) in assay [3] came to 2810 nM; in assay [7], 308 nM. For the same compound, the Activity in [5] was found to be 0.81 U/µM.
Regarding `COc1ccc(-c2cccc3c2OC(=O)CN3CC(=O)O)cc1`, in assay [7], the IC50 turned out to be 774 nM.
As to `Cc1ccc(/C=C/c2cccc3c2OC(=O)CN3CC(=O)O)cc1`, the IC50 in assay [7] is 220 nM.
On to `O=C(O)CN1CC(=O)Oc2ccccc21`, for which, in the assay filed under Rattus norvegicus, the Ratio IC50 is 7.1. In addition, the inhibition in assay [1] was determined as 65.6%; in assay [2], 92.8%; in the assay on Brain it was 72.2%; in assay [4] it was 7.17%; in assay [6] it was 23.1%. The half-inhibitory concentration (IC50) in assay [3] came out at 13700 nM; in assay [7], 1930 nM. Moreover, the Activity in assay [5] was 0.73 U/µM.
`O=Cc1ccc(-c2cccc3c2OC(=O)CN3CC(=O)O)cc1`: the half-inhibitory concentration (IC50) in assay [7] stood at 1050 nM.
On the same count and under the same terms, for `O=C(O)CN1CC(=O)Oc2c(/C=C/c3ccc(-c4ccccc4)cc3)cccc21` the value was 281 nM.
For the compound `CC(/C=C1\SC(=S)N(CC(=O)O)C1=O)=C\c1ccccc1`, the IC50 in [3] came out at 1200 nM.
Turning to `Cc1c(C)c2c(c(C)c1O)CCC(C)(C(=O)O)O2` (stereo not drawn), the inhibition in assay [1] amounted to 82.6%; in [2], 94.6%; with Brain it was 75.5%; in assay [4] it was 10.2%; in [6], 47.8%. Further, the Activity in assay [5] was determined as 1.13 U/µM.
In the case of `O=C(O)CN1CC(=O)Oc2c(/C=C/c3ccc([N+](=O)[O-])cc3)cccc21`, the IC50 in assay [7] was 262 nM.
For `O=C(O)CN1CC(=O)Oc2c(/C=C/c3ccc(O)cc3)cccc21`, the Ratio IC50 in the assay listed under Rattus norvegicus amounted to 60.6. The inhibition in [1] is 87.5%; in assay [2], 93.2%; in the assay on Brain, 81.7%; in [4], 14.7%; in assay [6], 57.4%. The IC50 in assay [3] was 4990 nM; in assay [7], 82 nM. Further, in assay [5], the Activity amounted to 1.07 U/µM.
With `O=C(O)CN1CC(=O)Oc2c(/C=C/c3ccc(F)cc3)cccc21`, the Ratio IC50 in the assay filed under Rattus norvegicus came out at 25.7. The inhibition was 90% in assay [1]; 92.6% in [2]; 74.8% in the assay with Brain; 12.6% in assay [4]; 57.1% in [6]. For the same compound, the half-maximal inhibitory concentration (IC50) in assay [3] is 4280 nM; in [7], 167 nM. The Activity in assay [5] turned out to be 0.79 U/µM.
As for `O=C(O)CN1CC(=O)Oc2c(-c3ccccc3)cccc21`, the inhibition in assay [1] is 36.5%; in assay [2], 91.3%; in assay [4], 6.12%; in assay [6] it was 13.2%. For the same compound, the IC50 in [7] amounted to 3340 nM.
On to `COc1ccc(/C=C/c2cccc3c2OC(=O)CN3CC(=O)O)cc1`, for which the IC50 in assay [7] was 208 nM.
For `O=C(O)CN1CC(=O)Oc2c(/C=C/c3ccc(C(F)(F)F)cc3)cccc21`, in the assay filed under Rattus norvegicus, the Ratio IC50 turned out to be 23.7. The inhibition in assay [1] amounted to 89.2%; in assay [2] it was 91.3%; in assay [4] it was 9.92%; in [6], 44.3%. Further, the IC50 in [3] turned out to be 3270 nM; in assay [7], 138 nM.
In the case of `CC(C)(C)c1ccc(/C=C/c2cccc3c2OC(=O)CN3CC(=O)O)cc1`, the Ratio IC50 in the assay listed under Rattus norvegicus is 3.93. For the same compound, the IC50 in assay [3] stood at 669 nM; in assay [7], 170 nM.
